{"source": "ChEMBL document CHEMBL4350969", "about": "“Falcipain Inhibitors Based on the Natural Product Gallinamide A Are Potent in Vitro and in Vivo Antimalarials” (J Med Chem, 2019)", "key": {"[1]": {"assay": "Half life in Swiss mouse plasma at 1 ug/ml by UPLC-MS analysis", "format": "ADME, cell-free", "in_short": "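Fresh whole blood from non-fasted male Swiss outbred mice; plasma separated by centrifugation. Compound spiked to 1 μg/mL final (0.2% DMSO, 0.4% acetonitrile), kept at 37 °C; aliquots taken over 4 h (n=3 per time point), snap-frozen, protein precipitated with acetonitrile, UPLC-MS (ESI+) against matrix calibration standards. Exponential decay fit gives k; half-life = ln(2)/k.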"}, "Plasmodium falciparum [2]": {"tested_on": "Plasmodium falciparum", "assay": "Induction of morphological changes in synchronized ring stage Plasmodium falciparum W2 infected in human erythrocytes assessed as swollen food vacuoles with accumulated hemoglobin at 300 nM measured after 36 hrs by Giemsa staining-based photomicrographic method", "format": "functional, organism-based", "in_short": "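Synchronized W2 P. falciparum cultures exposed from ring stage for 36 h to compound (4.5–10,000 nM range), with E-64 and 0.1% DMSO controls; thin smears methanol-fixed, Giemsa-stained and photographed.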"}, "Plasmodium falciparum [3]": {"tested_on": "Plasmodium falciparum", "assay": "Antimalarial activity against synchronized ring stage CQ-sensitive Plasmodium falciparum 3D7 infected in human erythrocytes incubated for 24 hrs followed by compound washout and subsequent compound addition and measured after 48 hrs by YOYO-1 probe-based flow cytometry", "format": "functional, organism-based"}, "HEK293": {"tested_on": "HEK293", "assay": "Cytotoxicity against HEK293 cells assessed as reduction in cell viability at 25 uM measured after 18 hrs by alamar blue assay", "format": "cell-based", "conditions": "human, hek293, 18 h"}, "[4]": {"assay": "Drug metabolism in mouse liver microsomes assessed as N-demethylation at 10 uM measured after 60 mins in presence of NADPH-generating system by UPLC-MS analysis", "format": "ADME, Microsome", "conditions": "1 h"}, "Plasmodium falciparum [5]": {"tested_on": "Plasmodium falciparum", "assay": "Antimalarial activity against synchronized ring stage CQ-resistant Plasmodium falciparum W2 infected in human erythrocytes incubated for 24 hrs followed by compound washout and subsequent compound addition and measured after 48 hrs by YOYO-1 probe-based flow cytometry", "format": "functional, organism-based"}, "Plasmodium berghei [6]": {"tested_on": "Plasmodium berghei", "assay": "Antimalarial activity against Plasmodium berghei ANKA infected in specific pathogen-free C57BL/6 mouse assessed as reduction in parasitemia at 12.5 to 50 mg/kg, ip administered at 72 hrs post-infection and measured daily up to 35 days post-infection by rapid staining-based microscopic analysis", "format": "functional, organism-based", "in_short": "(§1)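 Peters 4-day suppressive test: female C57BL/6 mice, 8–9 weeks old, inoculated i.p. with 10^6 PbA-parasitized red cells in 200 µL Alsever's medium. Compound in DMSO diluted in saline (50, 25, 12.5, 6.25 mg/kg) or vehicle, 200 µL i.p. at 4, 24, 48 and 72 h. Daily tail-vein smears, Rapid Stain, % parasitemia by microscopy; cure = healthy, no parasitemia at day 35; 5 mice/group, mean ± SEM.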"}, "[7]": {"assay": "Drug metabolism in human liver microsomes assessed as N-demethylation at 10 uM measured after 60 mins in presence of NADPH-generating system by UPLC-MS analysis", "format": "ADME, Microsome", "conditions": "1 h"}, "[8]": {"target": "T1, Cysteine protease falcipain-3 (Plasmodium falciparum, UniProt Q9NAW4)", "T1 sequence (Q9NAW4 whole entry)": "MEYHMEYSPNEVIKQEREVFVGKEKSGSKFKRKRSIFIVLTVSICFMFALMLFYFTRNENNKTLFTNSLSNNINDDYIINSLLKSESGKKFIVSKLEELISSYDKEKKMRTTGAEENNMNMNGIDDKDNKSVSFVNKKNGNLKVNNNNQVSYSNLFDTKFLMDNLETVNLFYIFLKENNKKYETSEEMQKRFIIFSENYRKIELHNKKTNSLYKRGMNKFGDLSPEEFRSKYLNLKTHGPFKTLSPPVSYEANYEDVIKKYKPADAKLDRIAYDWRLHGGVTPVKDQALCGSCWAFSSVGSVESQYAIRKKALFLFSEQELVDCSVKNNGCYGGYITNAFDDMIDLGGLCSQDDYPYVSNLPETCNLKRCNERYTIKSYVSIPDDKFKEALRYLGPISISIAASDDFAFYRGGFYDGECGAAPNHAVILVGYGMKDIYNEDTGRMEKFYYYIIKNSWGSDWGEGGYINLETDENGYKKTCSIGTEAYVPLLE", "assay": "Inhibition of Plasmodium falciparum N-terminal His-tagged falcipain-3 (33 residues) expressed in Escherichia coli M15 pREP4 using Z-Leu-Arg-AMC as substrate measured after 30 mins by spectrofluorometric method", "in_short": "(§2)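 Recombinant heterologously expressed FP2 or FP3; inhibition measured by continuous kinetic cleavage of fluorogenic substrate Z-Leu-Arg-AMC.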"}, "Falcipain 2": {"target": "T2, Falcipain 2 (Plasmodium falciparum, UniProt Q9N6S8)", "T2 sequence (Q9N6S8 whole entry)": "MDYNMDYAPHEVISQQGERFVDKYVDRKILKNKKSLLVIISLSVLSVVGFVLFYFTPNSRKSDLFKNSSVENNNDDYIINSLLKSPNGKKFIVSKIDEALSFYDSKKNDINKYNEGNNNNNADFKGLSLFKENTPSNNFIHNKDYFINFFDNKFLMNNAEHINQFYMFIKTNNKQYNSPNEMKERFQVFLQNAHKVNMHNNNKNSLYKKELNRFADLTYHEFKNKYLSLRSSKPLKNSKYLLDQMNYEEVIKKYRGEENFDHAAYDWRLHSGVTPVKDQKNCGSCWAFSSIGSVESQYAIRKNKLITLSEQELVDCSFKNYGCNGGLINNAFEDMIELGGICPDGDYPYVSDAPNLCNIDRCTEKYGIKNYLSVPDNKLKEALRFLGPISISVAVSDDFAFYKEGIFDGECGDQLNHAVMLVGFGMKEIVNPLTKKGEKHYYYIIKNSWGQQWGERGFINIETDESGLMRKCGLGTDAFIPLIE", "assay": "Inhibition of Plasmodium falciparum N-terminal His6-tagged falcipain-2 (35 residues) expressed in Escherichia coli M15 pREP4 using Z-Lue-Arg-AMC as substrate measured after 30 mins by spectrofluorometric method", "in_short": "as §2"}, "[9]": {"assay": "Half life in Swiss mouse blood at 1 ug/ml by UPLC-MS analysis", "format": "ADME, tissue-based", "conditions": "whole blood"}, "Plasmodium berghei [10]": {"tested_on": "Plasmodium berghei", "assay": "Antimalarial activity against Plasmodium berghei ANKA infected in specific pathogen-free C57BL/6 mouse assessed as reduction in parasitemia at 25 to 50 mg/kg, ip administered at 72 hrs post-infection and measured daily up to 35 days post-infection by rapid staining-based microscopic analysis", "format": "functional, organism-based", "in_short": "as §1"}, "Plasmodium berghei [11]": {"tested_on": "Plasmodium berghei", "assay": "Antimalarial activity against Plasmodium berghei ANKA infected in specific pathogen-free C57BL/6 mouse assessed as reduction in parasitemia at 100 mg/kg, po administered once daily for 4 days measured up to 35 days post-infection by rapid staining-based microscopic analysis", "format": "functional, organism-based", "in_short": "(§3)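 Female C57BL/6 mice, 8–9 weeks old, inoculated i.p. with 10^6 P. berghei ANKA-parasitized red cells. Compound dissolved in DMSO, diluted in 154 mM NaCl, given by oral gavage at 100 mg/kg on days 4, 5, 6 and 7 post-infection. Tail-vein thin smears stained with Rapid Stain, % parasitemia by microscopy; mice euthanized at signs of severe disease.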"}, "Plasmodium berghei [12]": {"tested_on": "Plasmodium berghei", "assay": "Antimalarial activity against Plasmodium berghei ANKA infected in specific pathogen-free C57BL/6 mouse assessed as mouse survival at 25 to 50 mg/kg, ip administered at 72 hrs post-infection by rapid staining-based microscopic analysis"}, "[13]": {"assay": "Intrinsic clearance in mouse liver microsomes assessed per mg protein at 1 uM measured after 60 mins in presence of NADPH-generating system by UPLC-MS analysis", "format": "ADME, Microsome", "conditions": "read-out: CLH"}, "Plasmodium berghei [14]": {"tested_on": "Plasmodium berghei", "assay": "Antimalarial activity against Plasmodium berghei ANKA infected in specific pathogen-free C57BL/6 mouse assessed as reduction in parasitemia at […] to 12.5 mg/kg, ip administered at 72 hrs post-infection and measured daily up to 35 days post-infection by rapid staining-based microscopic analysis", "format": "functional, organism-based", "in_short": "as §1"}, "Plasmodium berghei [15]": {"tested_on": "Plasmodium berghei", "assay": "Antimalarial activity against Plasmodium berghei ANKA infected in specific pathogen-free C57BL/6 mouse assessed as reduction in disease severity at 100 mg/kg, po administered once daily for 4 days measured up to 35 days post-infection by rapid staining-based microscopic analysis", "format": "functional, organism-based", "in_short": "as §3"}, "Plasmodium berghei [16]": {"tested_on": "Plasmodium berghei", "assay": "Antimalarial activity against Plasmodium berghei ANKA infected in specific pathogen-free C57BL/6 mouse assessed as reduction in parasitemia at 50 mg/kg, ip administered once daily for 4 days measured up to 35 days post-infection by rapid staining-based microscopic analysis", "format": "functional, organism-based", "in_short": "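Established-infection model: female C57BL/6 mice inoculated i.p. with 10^6 PbA-parasitized red cells; compound in DMSO diluted in saline given i.p. at 50 mg/kg on days 4, 5, 6 and 7 post-infection, chloroquine 50 mg/kg as comparator, vehicle controls; 7 mice per group. Tail-vein smears, % parasitemia by microscopy, mean ± SEM; survival recorded.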"}, "[17]": {"assay": "Drug metabolism in mouse liver microsomes assessed as N,N-bis-demethylation at 10 uM measured after 60 mins in presence of NADPH-generating system by UPLC-MS analysis", "format": "ADME, Microsome", "conditions": "1 h"}, "[18]": {"assay": "Drug metabolism in human liver microsomes assessed as N,N-bis-demethylation at 10 uM measured after 60 mins in presence of NADPH-generating system by UPLC-MS analysis", "format": "ADME, Microsome", "conditions": "1 h"}}, "note": "The source made the active and inactive calls. The rule behind the calls is not given here.", "data": [{"smiles": "COC1=CC(=O)N(C(=O)/C=C/[C@H](C)NC(=O)[C@H](CC(C)C)NC(=O)[C@H](CC2CCCCC2)NC(=O)C2CCN(C)CC2)[C@H]1Cc1c[nH]c2ccccc12.O=C(O)C(F)(F)F", "values": [{"measurement": "half-life at 1 ug/ml", "setting": "[1]", "result": 2.1, "unit": "h"}, {"measurement": "Activity", "setting": "Plasmodium falciparum [2]", "result": "Active"}, {"measurement": "IC50", "setting": "Plasmodium falciparum [3]", "result": 26, "unit": "nM"}, {"measurement": "Activity", "setting": "HEK293", "result": "Non-Toxic"}, {"measurement": "Drug metabolism", "setting": "[4]", "result": "Metabolite_Detected"}, {"measurement": "IC50", "setting": "Plasmodium falciparum [5]", "result": 28, "unit": "nM"}, {"measurement": "Activity", "setting": "Plasmodium berghei [6]", "result": "Active"}, {"measurement": "Drug metabolism", "setting": "[7]", "result": "Metabolite_Detected"}, {"measurement": "IC50", "setting": "[8]", "result": 117, "unit": "nM"}, {"measurement": "IC50", "setting": "Falcipain 2", "result": 31, "unit": "nM"}, {"measurement": "half-life at 1 ug/ml", "setting": "[9]", "result": 0.683, "unit": "h"}]}, {"smiles": "COC1=CC(=O)N(C(=O)/C=C/[C@H](C)NC(=O)[C@H](CC(C)C)NC(=O)[C@H](CC(C)C)NC(=O)C2CCN(C)CC2)[C@H]1Cc1c[nH]c2ccccc12.O=C(O)C(F)(F)F", "values": [{"measurement": "half-life at 1 ug/ml", "setting": "[1]", "result": 1.37, "unit": "h"}, {"measurement": "Activity", "setting": "Plasmodium falciparum [2]", "result": "Active"}, {"measurement": "IC50", "setting": "Plasmodium falciparum [3]", "result": 42, "unit": "nM"}, {"measurement": "Activity", "setting": "HEK293", "result": "Non-Toxic"}, {"measurement": "Activity", "setting": "Plasmodium berghei [10]", "result": "Active"}, {"measurement": "Drug metabolism", "setting": "[4]", "result": "Metabolite_Detected"}, {"measurement": "IC50", "setting": "Plasmodium falciparum [5]", "result": 49, "unit": "nM"}, {"measurement": "Drug metabolism", "setting": "[7]", "result": "Metabolite_Detected"}, {"measurement": "IC50", "setting": "[8]", "result": 79, "unit": "nM"}, {"measurement": "IC50", "setting": "Falcipain 2", "result": 29, "unit": "nM"}, {"measurement": "half-life at 1 ug/ml", "setting": "[9]", "result": 0.283, "unit": "h"}]}, {"smiles": "COC1=CC(=O)N(C(=O)/C=C/[C@H](CCc2ccccc2)NC(=O)[C@H](CC(C)C)NC(=O)[C@H](CC(C)C)NC(=O)[C@H](C(C)C)N(C)C)[C@H]1Cc1c[nH]c2ccccc12.O=C(O)C(F)(F)F", "values": [{"measurement": "half-life at 1 ug/ml", "setting": "[1]", "result": 6.22, "unit": "h"}, {"measurement": "Activity", "setting": "Plasmodium falciparum [2]", "result": "Active"}, {"measurement": "Activity", "setting": "Plasmodium berghei [11]", "result": "Active"}, {"measurement": "IC50", "setting": "Plasmodium falciparum [3]", "result": 1, "unit": "nM"}, {"measurement": "Activity", "setting": "HEK293", "result": "Non-Toxic"}, {"measurement": "Survival", "setting": "Plasmodium berghei [12]", "result": ">35", "unit": "days"}, {"measurement": "microsomal CLint at 1 µM", "setting": "[13]", "result": 787, "unit": "µL/min/mg"}, {"measurement": "Activity", "setting": "Plasmodium berghei [14]", "result": "Active"}, {"measurement": "IC50", "setting": "Plasmodium falciparum [5]", "result": 4, "unit": "nM"}, {"measurement": "IC50", "setting": "[8]", "result": 112, "unit": "nM"}, {"measurement": "Activity", "setting": "Plasmodium berghei [15]", "result": "Active"}, {"measurement": "IC50", "setting": "Falcipain 2", "result": 33, "unit": "nM"}, {"measurement": "Activity", "setting": "Plasmodium berghei [16]", "result": "Active"}, {"measurement": "Drug metabolism", "setting": "[17]", "result": "Metabolite_Detected"}, {"measurement": "half-life at 1 ug/ml", "setting": "[9]", "result": 4.55, "unit": "h"}, {"measurement": "Drug metabolism", "setting": "[18]", "result": "Metabolite_Detected"}]}]}
